Results collected from several papers.
Protocols differ between the studies behind these lines.
Target: Mitogen-activated protein kinase 1 (MAPK1, Homo sapiens, UniProt P28482)

C=CC(=O)N1CCC(C(=O)NCC(=O)N2CCN(c3nc(-c4cnc(N)nc4C(F)F)nc(N4CCOCC4)n3)CC2)CC1
remaining binding (binding, competition with immobilised ligand; 1 µM): 98%

CN(C)c1ncc(F)c(-c2cnn3ncccc23)n1
remaining binding (binding; 1 µM): 82%

CNC(=O)[C@@H]1CC[C@@H](n2c(-c3ccc4cnccc4c3)nc3ccc(C(=O)NCc4cccc(C(N)=O)c4)cc32)C1
remaining binding (binding, competition with immobilised ligand; 1 µM): 91%

CSc1cccnc1N1CCN(Cc2nc3ccccc3[nH]2)CC1
remaining binding (cell-free assay, competition with immobilised ligand; 1 µM): 93%

C[C@H]1CCN(c2nccc(-c3cnn4ncccc34)n2)C1
remaining binding (binding; 1 µM): 100%

C[C@@H](c1ccc(-n2cnc3c(N)ncnc32)cc1)N1CCc2nn(C)c(Cc3ccccc3)c2C1=O
remaining binding (binding, competition with immobilised ligand; 0.1 µM): 91%

COc1cnc(Nc2cccc(S(N)(=O)=O)c2)nc1N1CCN(c2ccccc2)CC1
remaining binding (binding, competition with immobilised ligand; 1 µM): 100%

c1cncc(-c2cccc(Nc3nccc(NC4CCCCC4)n3)c2)c1
remaining binding (binding, competition with immobilised ligand; 10 µM): 92%

FC(F)(F)c1ccc2c(c1)nc(-c1cccnc1)n2C1CC1
remaining binding (cell-free assay, competition with immobilised ligand; 1 µM): 100%

O=C(c1ccc(Nc2ncc(Cl)c(-c3cc4ccccc4s3)n2)cc1)N1CCC(N2CCCC2)CC1
remaining binding (binding, competition with immobilised ligand; 1 µM): 100%

COc1cccc(CNC(=O)c2nc3scc(COCc4ccc(C(=O)O)cc4)c3c(=O)[nH]2)c1
remaining binding (cell-free assay, competition with immobilised ligand; 1 µM): 100%

CN(C)c1nccc(-c2cnn3ncccc23)n1
remaining binding (binding; 1 µM): 100%

Cn1nc(C(F)(F)F)cc1-c1cnc(N2CCc3cc(S(=O)(=O)Nc4c(F)cc(Cl)cc4F)cc(N4CCCC4=O)c32)nc1
remaining binding (cell-free assay, competition with immobilised ligand; 1 µM): 100%

O=C(NCCCN1CCOCC1)c1ccc(Nc2ncc(Cl)c(-c3ccc(Cl)s3)n2)cc1
remaining binding (binding, competition with immobilised ligand; 1 µM): 100%

CN(C)c1nccc(-c2cnc3ncccn23)n1
remaining binding (binding; 1 µM): 81%

O=C(c1ccc(Nc2nccc(-c3cc4ccccc4s3)n2)cc1)N1CCC(N2CCCC2)CC1
remaining binding (binding, competition with immobilised ligand; 1 µM): 100%

N[C@@H]1CCN(c2nccc(-c3cnn4ncccc34)n2)C1
remaining binding (binding; 1 µM): 100%

O=C(NCC1CCOCC1)c1n[nH]cc1NC(=O)c1c(F)cccc1F
remaining binding (binding, competition with immobilised ligand; 1 µM): 87%

CO[C@@H](C)c1c(Nc2ccc([C@H](N(C)C(=O)C3CCS(=O)(=O)CC3)C(F)(F)F)cc2)cnc2cc(Cl)nn12
remaining binding (cell-free assay, competition with immobilised ligand; 1 µM): 100%

F[C@@H]1CCN(c2nccc(-c3cnn4ncccc34)n2)C1
remaining binding (binding; 1 µM): 100%

CCCOc1ccc([C@H]2[C@H](C(=O)O)[C@@H](c3ccc4c(c3)OCO4)CN2CC(=O)Nc2c(CC)cccc2CC)cc1
remaining binding (cell-free assay, competition with immobilised ligand; 1 µM): 100%

CC1CCCN1c1nccc(-c2cnn3ncccc23)n1 (stereo not shown)
remaining binding (binding; 1 µM): 95%
